From ChEMBL document CHEMBL2150952 (J Med Chem, 2011) come the findings set out here.

Data set [1] can be described thus: Clearance in fasted C57BL6 mouse at 2 mg/kg, iv and 10 mg/kg, po BID. The data set is classed as ADME, organism-based. As to conditions: in vivo. An outline of the steps:
(§1)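 Fasted male C57BL6 mice received 2 mg/kg IV and 10 mg/kg PO. For the reference compound, IV was given as a solution in 60% PEG-200 and PO as a suspension in 1% methocel. Plasma levels were measured by LC-MS/MS. Values are the mean of n = 3 animals.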

Data set [2] can be described thus: Half life in fasted C57BL6 mouse at 2 mg/kg, iv and 10 mg/kg, po BID. The note with it: in vivo. The data set is classed as ADME, organism-based. An outline of the steps: as §1
Data set [3] is described as follows: Oral bioavailability in C57BL6 mouse at 10 mg/kg BID. The data set is classed as ADME, organism-based. The note with it: in vivo, in the assay text read “10 mg/kg” for “10 mg/kg BID”. The method, boiled down: (§2)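 Fasted male C57BL6 mice given 2 mg/kg IV and 10 mg/kg PO. Plasma drug levels measured by LC-MS/MS, mean of n = 3 animals, and PK parameters derived from these.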

Data set [4] can be described thus: AUC in plasma of fasted C57BL6 mouse at 2 mg/kg, iv and 10 mg/kg, po BID. It is filed as ADME, organism-based. An outline of the steps: as §1
A short description of data set [5]: Cmax in plasma of fasted C57BL6 mouse at 2 mg/kg, iv and 10 mg/kg, po BID. The data set is classed as ADME, organism-based. The method, boiled down: as §1
Data set [6] can be described thus: Volume of distribution in fasted C57BL6 mouse at 2 mg/kg, iv and 10 mg/kg, po BID. It is filed as ADME, organism-based. The note with it: in vivo. The method, boiled down: as §2
In the next data set the test system is HepG2. Kind of data set: Ratio IC50 for SCD-1 activity in organic anion transporting polypeptides-deficient human HepG2 cells to IC50 for SCD-1 activity in Sprague-Dawley rat Hepatocytes expressing organic anion transporting polypeptides. The data set is classed as cell-based. The method, boiled down:
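Cellular SCD IC50s measured in human HepG2 cells (lacking active OATPs) and in rat hepatocytes (active OATPs). Hepatocytes preincubated with compound for 15 min at 37 °C, then given 14C-stearic acid (final 0.5 μCi/ml) for 1 h with shaking. Lipids hydrolysed in 2N NaOH at 75 °C, acidified and extracted. Radiolabelled oleic and stearic acid resolved by HPLC with flow scintillation detection. Mean of at least n = 3. HepG2 IC50 divided by hepatocyte IC50.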

In the next data set the target is T1, Stearoyl-CoA desaturase (Homo sapiens, UniProt O00767).
T1 sequence (O00767 whole entry): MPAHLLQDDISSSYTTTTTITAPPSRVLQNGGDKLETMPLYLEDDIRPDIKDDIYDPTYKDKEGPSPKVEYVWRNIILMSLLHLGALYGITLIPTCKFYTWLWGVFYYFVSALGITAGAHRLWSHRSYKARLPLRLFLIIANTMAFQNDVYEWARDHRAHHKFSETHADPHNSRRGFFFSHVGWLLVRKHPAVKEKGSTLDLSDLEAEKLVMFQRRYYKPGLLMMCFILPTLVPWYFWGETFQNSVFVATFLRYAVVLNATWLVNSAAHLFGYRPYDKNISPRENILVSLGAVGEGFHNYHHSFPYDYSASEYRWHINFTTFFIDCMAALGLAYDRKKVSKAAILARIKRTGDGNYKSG
The experiment in a line: Inhibition of SCD-1 activity in organic anion transporting polypeptides-deficient human HepG2 cells assessed as reduction in [I-14C] stearoyl CoA desaturation by scintillation counting. The data set is classed as cell-based.

Data set [7] is described as follows: Ratio drug uptake in liver to plasma of C57BL6 mouse at 10 mg/kg, po measured 6 hrs post dose. The data set is classed as ADME, organism-based. Details: dose 10 mg/kg, route oral. The note with it: liver and plasma. An outline of the steps:
(§3)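 Single oral dose of 10 mg/kg in 0.5% methylcellulose to fed C57BL6 mice (n = 2). Animals sacrificed 6 h post dose. Plasma, liver, skin and Harderian gland collected. Tissues homogenized in MeCN/water with internal standard and drug quantified by LC-MS against a standard curve made in blank plasma. Concentration ratio calculated.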

Data set [8] has as its target T2, Acyl-CoA desaturase 1 (Rattus norvegicus, UniProt P07308).
T2 sequence (P07308 whole entry): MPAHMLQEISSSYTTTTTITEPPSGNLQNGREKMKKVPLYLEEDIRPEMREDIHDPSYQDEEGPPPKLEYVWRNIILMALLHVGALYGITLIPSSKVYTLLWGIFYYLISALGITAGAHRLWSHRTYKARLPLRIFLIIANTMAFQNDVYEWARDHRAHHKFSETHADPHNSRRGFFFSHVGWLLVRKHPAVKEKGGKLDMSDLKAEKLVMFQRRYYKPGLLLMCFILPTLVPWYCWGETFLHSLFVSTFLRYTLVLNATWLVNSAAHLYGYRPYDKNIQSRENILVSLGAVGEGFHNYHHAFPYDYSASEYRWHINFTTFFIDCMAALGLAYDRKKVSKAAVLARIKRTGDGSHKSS
The experiment in a line: Inhibition of SCD-1 activity in Sprague-Dawley rat microsome assessed as reduction in [I-14C] stearoyl CoA desaturation by scintillation counting. It is filed as microsomes.

A further data set relates to Liver. Kind of data set: Ratio drug uptake in liver to harderian gland of C57BL6 mouse at 10 mg/kg, po measured 6 hrs post dose. As to conditions: in vivo. It is filed as ADME, organism-based. On the set-up: dose 10 mg/kg, route oral. The method, boiled down: as §3
The target in data set [9] is T2, Acyl-CoA desaturase 1. The experiment in a line: Inhibition of SCD-1 activity in Sprague-Dawley rat Hepatocytes expressing organic anion transporting polypeptides assessed as reduction in [I-14C] […] desaturation by scintillation counting. It is filed as cell-based, Hepatocyte. The method, boiled down: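 Rat hepatocytes (4 × 10^6 cells/mL) were preincubated with compound for 15 min at 37 °C/5% CO2. 14C-stearic acid (final 0.5 μCi/mL) was then added for 1 h with shaking. Cells were washed, hydrolyzed in 2N NaOH at 75 °C for 1 h, acidified and extracted. Radiolabeled oleic and stearic acids were quantified by HPLC with flow scintillation detection. Mean of at least n = 3.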

Data set [10] has as its system Mus musculus. The experiment in a line: Antidiabetic activity in diet-induced obese C57BL6 mouse assessed as reduction in body weight gain at 30 mg/kg, po BID. The data set is classed as functional, organism-based. On the set-up: dose 30 mg/kg.
In data set [11] the test system is Mus musculus. Kind of data set: Inhibition of SCD activity in liver of diet-induced obese C57BL6 mouse assessed as reduction in desaturation induces at 30 mg/kg, po BID. The data set is classed as functional, organism-based. On the set-up: dose 30 mg/kg.

Calls of active or inactive are those of the source. The rule behind the calls is not given here.

`O=C([O-])Cn1nnc(-c2cc(N3CCC(Oc4cc(F)ccc4Br)CC3)no2)n1.[Na+]` showed a clearance in data set [1] of 41 mL/min/kg. In data set [2], this molecule showed a half-life of 42 min. In data set [3], this molecule showed a bioavailability of 12%. In data set [4], the AUC came to 1 µM·h. This molecule came in with a Cmax in data set [5] of 400 nM. In [6], the Vd was 1 L/kg.
As for `FC(F)(F)c1ccccc1OC1CCN(c2nnc(-c3nn[nH]n3)s2)CC1`, the Ratio IC50 in the data set on HepG2 was over 14. The IC50 is over 50000 nM at Stearoyl-CoA desaturase, 276 nM at Acyl-CoA desaturase 1 [8] and 3470 nM on Acyl-CoA desaturase 1 [9]. Further, the Kp at 6 h in [7] amounted to 15. For the same molecule, the Ratio in the data set with Liver is on record as 330.
`O=C(O)Cn1nnc(-c2nnc(N3CCC(Oc4cc(F)ccc4Br)CC3)s2)n1`: in the data set on HepG2, the Ratio IC50 was found to be 5. In the data set with Mus musculus [10], the result was inactive. For the same molecule, the inhibition result in the data set on Mus musculus [11] is “Active”. Also, the IC50 at Stearoyl-CoA desaturase amounted to 904 nM; at Acyl-CoA desaturase 1 [8], 7 nM; on Acyl-CoA desaturase 1 [9], 189 nM. The Ratio in the data set with Liver is on record as 40.

By half-life is commonly meant how long it takes for the measured level to halve. High values mean slow loss, low ones fast loss. Usually bioavailability stands for the share of a dose that reaches the circulation, judged against a reference dose that is usually intravenous. A lower bioavailability goes with little systemic uptake. As a reminder, the AUC is concentration integrated over time. What is called Cmax is the highest concentration seen after dosing. A word on the IC50: it is the concentration that inhibits the measured activity by half. Broadly, the Kp is tissue or fluid exposure divided by exposure in the circulation.
